The values below come from ChEMBL document CHEMBL4613291, “Structural Elucidation and Antimicrobial Characterization of Novel Diterpenoids from Fabiana densa var. ramulosa” (ACS Med Chem Lett, 2020).

The source made the active and inactive calls. The rule behind the calls is not given here.

The first data set deals with Staphylococcus aureus. The data set is described as follows: Antimicrobial activity against Staphylococcus aureus ATCC 25923 assessed as reduction in bacterial growth at 64 uM incubated for 16 hrs by broth dilution method relative to control. Conditions: ATCC 25923, 16 h. Type of data set: functional. An outline of the steps:
(§1)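 Bacterial growth was measured with the strain panel split into Gram-negative and Gram-positive groups. Growth is expressed as percentage of vehicle-treated control bacteria. Values are the mean of three independent experiments ± SEM. Each treated group was compared with control for significance (p < 0.05, 0.01, 0.0001). The highest concentration tested was 64 μM.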
In general terms: Dilution methods test growth across graded concentrations, often in twofold steps.
By inhibition is commonly meant the percentage by which the read-out fell short of the control. For `C[C@]12C=C[C@@]3(CC[C@@H]4[C@@](C)(COC(=O)C(=O)O)CCC[C@@]4(C)[C@@H]3CC1)C2`, the inhibition at 64 µM was found to be 40%.
Still for that read-out and setting: as for `C[C@]12C=C[C@@]3(CC[C@@H]4[C@@](C)(COC(=O)CCC(=O)O)CCC[C@@]4(C)[C@@H]3CC1)C2`, the figure is 40%.

A further data set concerns Bacillus thuringiensis. Put plainly: Antimicrobial activity against Bacillus thuringiensis B15 assessed as reduction in bacterial growth at 64 uM incubated for 16 hrs by broth dilution method relative to control. Type of data set: functional. The following applies: B15, 16 h. An outline of the steps: as §1
As for `C[C@]12C=C[C@@]3(CC[C@@H]4[C@@](C)(COC(=O)C(=O)O)CCC[C@@]4(C)[C@@H]3CC1)C2`, the inhibition at 64 µM was determined as 50%.
On to `C[C@]12C=C[C@@]3(CC[C@@H]4[C@@](C)(COC(=O)CCC(=O)O)CCC[C@@]4(C)[C@@H]3CC1)C2`, for which the inhibition at 64 µM was 100%.
Same read-out and setting: as for `C[C@]12C=C[C@@]3(CC[C@@H]4[C@@](C)(COC(=O)CC(=O)O)CCC[C@@]4(C)[C@@H]3CC1)C2`, the figure is greater than 70%.

A further data set has as its system Escherichia coli. Put plainly: Antimicrobial activity against Escherichia coli ATCC 25922 assessed as reduction in bacterial growth at 16 to 64 uM incubated for 16 hrs by broth dilution method. Format: functional, organism-based.
Conditions: not given
An outline of the steps: as §1
For the compound `C[C@]12C=C[C@@]3(CC[C@@H]4[C@@](C)(COC(=O)C(=O)OC[C@@]5(C)CCC[C@]6(C)[C@@H]5CC[C@@]57C=C[C@@](C)(CC[C@H]56)C7)CCC[C@@]4(C)[C@@H]3CC1)C2`, the inhibition result is “inactive”.
For the compound `C[C@]12C=C[C@@]3(CC[C@@H]4[C@@](C)(COC(=O)CC(=O)OC[C@@]5(C)CCC[C@]6(C)[C@@H]5CC[C@@]57C=C[C@@](C)(CC[C@H]56)C7)CCC[C@@]4(C)[C@@H]3CC1)C2`, the inhibition entry was “inactive”.
As to `C[C@]12C=C[C@@]3(CC[C@@H]4[C@@](C)(CO)CCC[C@@]4(C)[C@@H]3CC1)C2`, the inhibition entry is “inactive”.
With `C[C@]12C=C[C@@]3(CC[C@@H]4[C@@](C)(COC(=O)CCC(=O)OC[C@@]5(C)CCC[C@]6(C)[C@@H]5CC[C@@]57C=C[C@@](C)(CC[C@H]56)C7)CCC[C@@]4(C)[C@@H]3CC1)C2`, the inhibition result was “inactive”.

The next data set deals with Staphylococcus epidermidis. The data set is described as follows: Antimicrobial activity against Staphylococcus epidermidis ATCC 12228 assessed as reduction in bacterial growth at 64 uM incubated for 16 hrs by broth dilution method relative to control. Type of data set: functional. The following applies: ATCC 12228, 16 h. An outline of the steps: as §1
For `C[C@]12C=C[C@@]3(CC[C@@H]4[C@@](C)(COC(=O)C(=O)O)CCC[C@@]4(C)[C@@H]3CC1)C2`, the inhibition at 64 µM was determined as 50%.
In the case of `C[C@]12C=C[C@@]3(CC[C@@H]4[C@@](C)(COC(=O)CCC(=O)O)CCC[C@@]4(C)[C@@H]3CC1)C2`, the inhibition at 64 µM stood at 80%.

The next data set has as its system HaCaT. Put plainly: Cytotoxicity against human HaCaT cells assessed as reduction in cell viability at 16 to 64 uM incubated for 24 hrs by MTT assay. Type of data set: cell-based.
Conditions: not given
The method in brief: (§2)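 Human immortalized keratinocytes (HaCaT) were exposed for 24 h across 16–64 μM. Metabolically active cells were read by MTT and calculated as a percentage of vehicle-treated cells. Values are the mean of three independent experiments ± SEM.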
On the technique in general: Tetrazolium assays rely on reduction of a dye to a coloured formazan, in cell work by metabolically active cells.
As for `C[C@]12C=C[C@@]3(CC[C@@H]4[C@@](C)(CO)CCC[C@@]4(C)[C@@H]3CC1)C2`, the Activity result was “Non-Toxic”.

The next data set concerns Priestia megaterium. The data set is described as follows: Antimicrobial activity against Bacillus megaterium Bm11 assessed as reduction in bacterial growth at 16 to 64 uM incubated for 16 hrs by broth dilution method relative to control. Format: functional.
Conditions: not given
The method in brief:
as §1
As to `C[C@]12C=C[C@@]3(CC[C@@H]4[C@@](C)(COC(=O)CCC(=O)O)CCC[C@@]4(C)[C@@H]3CC1)C2`, the “inhibition (INH)” value stood at 80%.
`C[C@]12C=C[C@@]3(CC[C@@H]4[C@@](C)(COC(=O)CC(=O)O)CCC[C@@]4(C)[C@@H]3CC1)C2`: the “inhibition (INH)” value was greater than 70%.

Another data set concerns Staphylococcus aureus. The data set is described as follows: Antimicrobial activity against Staphylococcus aureus ATCC 25923 assessed as reduction in bacterial growth at 16 to 64 uM incubated for 16 hrs by broth dilution method. Type of data set: functional, organism-based.
Conditions: not given
An outline of the steps:
as §1
Consider `C[C@]12C=C[C@@]3(CC[C@@H]4[C@@](C)(COC(=O)C(=O)OC[C@@]5(C)CCC[C@]6(C)[C@@H]5CC[C@@]57C=C[C@@](C)(CC[C@H]56)C7)CCC[C@@]4(C)[C@@H]3CC1)C2`, for which the inhibition result was “inactive”.
On the same count and under the same terms, for `C[C@]12C=C[C@@]3(CC[C@@H]4[C@@](C)(COC(=O)CC(=O)OC[C@@]5(C)CCC[C@]6(C)[C@@H]5CC[C@@]57C=C[C@@](C)(CC[C@H]56)C7)CCC[C@@]4(C)[C@@H]3CC1)C2` the value was “inactive”; for `C[C@]12C=C[C@@]3(CC[C@@H]4[C@@](C)(COC(=O)CC(=O)O)CCC[C@@]4(C)[C@@H]3CC1)C2`, “Active”.
Take `C[C@]12C=C[C@@]3(CC[C@@H]4[C@@](C)(CO)CCC[C@@]4(C)[C@@H]3CC1)C2`: the inhibition entry was “inactive”.
Same read-out and setting: as for `C[C@]12C=C[C@@]3(CC[C@@H]4[C@@](C)(COC(=O)CCC(=O)OC[C@@]5(C)CCC[C@]6(C)[C@@H]5CC[C@@]57C=C[C@@](C)(CC[C@H]56)C7)CCC[C@@]4(C)[C@@H]3CC1)C2`, the entry is “inactive”.

The next data set deals with Pseudomonas aeruginosa. The data set is described as follows: Antimicrobial activity against Pseudomonas aeruginosa ATCC 27853 assessed as reduction in bacterial growth at 16 to 64 uM incubated for 16 hrs by broth dilution method. Type of data set: functional, organism-based.
Conditions: not given
An outline of the steps:
as §1
With `C[C@]12C=C[C@@]3(CC[C@@H]4[C@@](C)(COC(=O)C(=O)OC[C@@]5(C)CCC[C@]6(C)[C@@H]5CC[C@@]57C=C[C@@](C)(CC[C@H]56)C7)CCC[C@@]4(C)[C@@H]3CC1)C2`, the inhibition result is “inactive”.
For `C[C@]12C=C[C@@]3(CC[C@@H]4[C@@](C)(COC(=O)CC(=O)OC[C@@]5(C)CCC[C@]6(C)[C@@H]5CC[C@@]57C=C[C@@](C)(CC[C@H]56)C7)CCC[C@@]4(C)[C@@H]3CC1)C2`, the inhibition result was “inactive”.
Turning to `C[C@]12C=C[C@@]3(CC[C@@H]4[C@@](C)(CO)CCC[C@@]4(C)[C@@H]3CC1)C2`, the inhibition result was “inactive”.
Still for that read-out and setting: as for `C[C@]12C=C[C@@]3(CC[C@@H]4[C@@](C)(COC(=O)CCC(=O)OC[C@@]5(C)CCC[C@]6(C)[C@@H]5CC[C@@]57C=C[C@@](C)(CC[C@H]56)C7)CCC[C@@]4(C)[C@@H]3CC1)C2`, the entry is “inactive”.

The test system of another data set is Staphylococcus epidermidis. The data set is described as follows: Antimicrobial activity against Staphylococcus epidermidis ATCC 12228 assessed as reduction in bacterial growth at 16 to 64 uM incubated for 16 hrs by broth dilution method.
Conditions: not given
Type of data set: functional, organism-based. An outline of the steps:
as §1
As for `C[C@]12C=C[C@@]3(CC[C@@H]4[C@@](C)(COC(=O)C(=O)OC[C@@]5(C)CCC[C@]6(C)[C@@H]5CC[C@@]57C=C[C@@](C)(CC[C@H]56)C7)CCC[C@@]4(C)[C@@H]3CC1)C2`, the inhibition entry was “inactive”.
Take `C[C@]12C=C[C@@]3(CC[C@@H]4[C@@](C)(COC(=O)CC(=O)OC[C@@]5(C)CCC[C@]6(C)[C@@H]5CC[C@@]57C=C[C@@](C)(CC[C@H]56)C7)CCC[C@@]4(C)[C@@H]3CC1)C2`: the inhibition result is “inactive”.
Same read-out and setting: for `C[C@]12C=C[C@@]3(CC[C@@H]4[C@@](C)(COC(=O)CC(=O)O)CCC[C@@]4(C)[C@@H]3CC1)C2` the value was “Active”; for `C[C@]12C=C[C@@]3(CC[C@@H]4[C@@](C)(CO)CCC[C@@]4(C)[C@@H]3CC1)C2`, “inactive”; for `C[C@]12C=C[C@@]3(CC[C@@H]4[C@@](C)(COC(=O)CCC(=O)OC[C@@]5(C)CCC[C@]6(C)[C@@H]5CC[C@@]57C=C[C@@](C)(CC[C@H]56)C7)CCC[C@@]4(C)[C@@H]3CC1)C2`, “inactive”.

For a further data set, the system named is Bacillus thuringiensis. Put plainly: Antimicrobial activity against Bacillus thuringiensis B15 assessed as reduction in bacterial growth at 16 to 64 uM incubated for 16 hrs by broth dilution method. Format: functional, organism-based.
Conditions: not given
An outline of the steps: as §1
As to `C[C@]12C=C[C@@]3(CC[C@@H]4[C@@](C)(COC(=O)C(=O)OC[C@@]5(C)CCC[C@]6(C)[C@@H]5CC[C@@]57C=C[C@@](C)(CC[C@H]56)C7)CCC[C@@]4(C)[C@@H]3CC1)C2`, the inhibition result is “inactive”.
As to `C[C@]12C=C[C@@]3(CC[C@@H]4[C@@](C)(COC(=O)CC(=O)OC[C@@]5(C)CCC[C@]6(C)[C@@H]5CC[C@@]57C=C[C@@](C)(CC[C@H]56)C7)CCC[C@@]4(C)[C@@H]3CC1)C2`, the inhibition result was “inactive”.
The same measure, in the same setting: as for `C[C@]12C=C[C@@]3(CC[C@@H]4[C@@](C)(COC(=O)CC(=O)O)CCC[C@@]4(C)[C@@H]3CC1)C2`, the entry is “Active”.
As for `C[C@]12C=C[C@@]3(CC[C@@H]4[C@@](C)(CO)CCC[C@@]4(C)[C@@H]3CC1)C2`, the inhibition entry is “inactive”.
Still for that read-out and setting: for `C[C@]12C=C[C@@]3(CC[C@@H]4[C@@](C)(COC(=O)CCC(=O)OC[C@@]5(C)CCC[C@]6(C)[C@@H]5CC[C@@]57C=C[C@@](C)(CC[C@H]56)C7)CCC[C@@]4(C)[C@@H]3CC1)C2` the value was “inactive”.

System in the next data set: not listed separately
Put plainly: Cytotoxicity against human HaCaT cells assessed as reduction in cell viability at 64 uM incubated for 24 hrs by MTT assay relative to control. Type of data set: cell-based. Conditions: read-out: INH. The method in brief: as §2
As to `C[C@]12C=C[C@@]3(CC[C@@H]4[C@@](C)(COC(=O)C(=O)O)CCC[C@@]4(C)[C@@H]3CC1)C2`, the cytotoxicity at 24 h, 64 µM worked out at 36%.
Same read-out and setting: as for `C[C@]12C=C[C@@]3(CC[C@@H]4[C@@](C)(COC(=O)CCC(=O)O)CCC[C@@]4(C)[C@@H]3CC1)C2`, the figure is 20%; as for `C[C@]12C=C[C@@]3(CC[C@@H]4[C@@](C)(COC(=O)CC(=O)O)CCC[C@@]4(C)[C@@H]3CC1)C2`, 14%.

A further data set concerns Priestia megaterium. The data set is described as follows: Antimicrobial activity against Bacillus megaterium Bm11 assessed as reduction in bacterial growth at 16 to 64 uM incubated for 16 hrs by broth dilution method. Type of data set: functional, organism-based.
Conditions: not given
The method in brief: as §1
As for `C[C@]12C=C[C@@]3(CC[C@@H]4[C@@](C)(COC(=O)C(=O)OC[C@@]5(C)CCC[C@]6(C)[C@@H]5CC[C@@]57C=C[C@@](C)(CC[C@H]56)C7)CCC[C@@]4(C)[C@@H]3CC1)C2`, the inhibition entry is “inactive”.
Still for that read-out and setting: for `C[C@]12C=C[C@@]3(CC[C@@H]4[C@@](C)(COC(=O)CC(=O)OC[C@@]5(C)CCC[C@]6(C)[C@@H]5CC[C@@]57C=C[C@@](C)(CC[C@H]56)C7)CCC[C@@]4(C)[C@@H]3CC1)C2` the value was “inactive”.
Regarding `C[C@]12C=C[C@@]3(CC[C@@H]4[C@@](C)(COC(=O)CC(=O)O)CCC[C@@]4(C)[C@@H]3CC1)C2`, the inhibition result was “Active”.
`C[C@]12C=C[C@@]3(CC[C@@H]4[C@@](C)(CO)CCC[C@@]4(C)[C@@H]3CC1)C2`: the inhibition result was “inactive”.
The same measure, in the same setting: for `C[C@]12C=C[C@@]3(CC[C@@H]4[C@@](C)(COC(=O)CCC(=O)OC[C@@]5(C)CCC[C@]6(C)[C@@H]5CC[C@@]57C=C[C@@](C)(CC[C@H]56)C7)CCC[C@@]4(C)[C@@H]3CC1)C2` the value was “inactive”.
